This is a sample that favours compounds with a hit; in the whole collection about 2.3% have one here.
UCH37 inh = blocks the human deubiquitinase UCH37. purified proteasome/UCH37, Ub-AMC cleavage fluorescence. inhibition, % (no concentration beside the values). 0.33% of 330,000 active. AID 588478. Q9Y5K5;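 active = mean inhibition over replicate wells above about 20%, limit read from the data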
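Reagent: Ub-AMC substrate; assay system: Proteasome-associated human UCH37 deubiquitinase; controls: no-proteasome and no-compound wells; read-out: % inhibition of Ub-AMC cleavage fluorescence; timing: 30 min preincubation with enzyme, 25 min cleavage at room temperature; signal: AMC fluorescence from Ub-AMC cleavage, excitation 355 nm, emission 460 nm; buffer or medium: Tris-HCl pH 7.4 plus ovalbumin, ATP-MgCl2, DTT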
PP5 primary = blocks human protein phosphatase 5 activity | P53041 | purified PP5c, OMFP substrate fluorescence | inhibition, % at 6.7 µM | 0.18% of 320,000 active;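 active = inhibition above the campaign's mean inhibition across all tested compounds plus 3 SD, cut at about 9.5% in these data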
PREPL inhibitor = inhibits the human prolyl oligopeptidase-like enzyme; Q4J6C6; recombinant PREPL, fluorescence polarization activity-based probe; inhibition, % at 5.96 µM; 0.68% of 320,000 active; AID 2751; in the data active = inhibition above about 43%
PP1 inh = blocks human PP1-alpha phosphatase, a PP5 counter-screen; P62136; purified PP1alpha, OMFP fluorescence; inhibition, % at 6.7 µM; 0.9% of 320,000 active;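 active = inhibition above the mean inhibition of all tested compounds plus 3 SD, computed separately for each screening campaign, cut at about 15% in these data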
Target sequence (P62136 whole entry, looked up): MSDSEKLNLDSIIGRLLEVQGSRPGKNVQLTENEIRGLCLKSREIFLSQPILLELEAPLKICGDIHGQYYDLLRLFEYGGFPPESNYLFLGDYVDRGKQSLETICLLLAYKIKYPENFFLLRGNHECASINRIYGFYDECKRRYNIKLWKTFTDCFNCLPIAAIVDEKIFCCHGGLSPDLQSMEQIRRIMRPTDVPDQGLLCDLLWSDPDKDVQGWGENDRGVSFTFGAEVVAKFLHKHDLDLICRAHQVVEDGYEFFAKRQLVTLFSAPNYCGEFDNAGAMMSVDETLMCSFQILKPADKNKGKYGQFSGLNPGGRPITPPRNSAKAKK
UBC13 inh = blocks human UBC13 polyubiquitin chain formation. TR-FRET. 0.47% of 330,000 active. AID 485273. P61088. inhibition, % at 20 µM; in the data active = inhibition above about 45%, passing the limit was not always enough
Target sequence (P61088 whole entry, looked up): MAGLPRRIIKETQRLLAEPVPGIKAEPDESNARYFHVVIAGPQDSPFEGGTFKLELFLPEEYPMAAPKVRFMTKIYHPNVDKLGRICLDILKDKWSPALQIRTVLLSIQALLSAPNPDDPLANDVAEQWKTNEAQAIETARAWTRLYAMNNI
CTSL1 counter = blocks F. hepatica cathepsin L1 in PFM18AAP counter-screen. inhibition, % at 5.96 µM. AID 1906. 0.49% of 300,000 active. recombinant F. hepatica cathepsin L1, Z-Leu-Arg-MCA fluorescence;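 active = inhibition above the mean of all tested compounds plus 3 SD, set per screening campaign, cut at about 17% in these data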
PP1 inh confirm = confirmation of human PP1 phosphatase inhibitors | 52% of 1,900 active | inhibition, % at 6.7 µM | purified PP1alpha, OMFP substrate fluorescence | AID 2358 | shares compounds with PP1 inh;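 active = mean PP1 inhibition above a set limit taken from the earlier primary screen, cut at about 15% in these data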
PP5 counter = counter-screen for PP1 inhibitors: human PP5 phosphatase inhibition | inhibition, % at 6.7 µM | 4% of 1,900 active | shares compounds with PP1 inh | purified PP5c, OMFP fluorescence;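 active = mean PP5 inhibition over triplicate wells above about 9.5% taken from the earlier PP1 screen, limit read from the data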
Large screens that a line does not name were inactive (follow-up assays come after a bar, where shown).

O=C(NN=Cc1cccnc1)c1cccc(NC(=O)c2ccc(Cl)cc2)c1	none (no result: PP5 primary, PREPL inhibitor, PP1 inh, UBC13 inh, CTSL1 counter)
O=C1c2cccc3cccc(c23)C(=O)N1c1ccc2ncccc2c1	PP1 inh 23 | PP1 inh confirm inactive | PP5 counter inactive
O=C(Nc1cccc(O)c1)C(Cc1ccccc1)N1C(=O)c2cccc3cccc(c23)C1=O (stereo not given)	PP1 inh 18.6 | PP1 inh confirm 28.5 | PP5 counter inactive
O=C(NN=Cc1ccncc1)c1cccc(NC(=O)c2ccccc2Cl)c1	none (no result: PP5 primary, PREPL inhibitor, PP1 inh, UBC13 inh, CTSL1 counter)
CCCCCCN(C(=O)CCCCCN1C(=O)NC(c2ccc([N+](=O)[O-])cc2)C(C(=O)OCc2ccccc2)=C1C)C(C(=O)NCCCC)c1ccc(OCC(=O)OC)c(C(=O)OC)c1 (stereo not given)	PP1 inh 22.5 (no result: UCH37 inh) | PP1 inh confirm 33.8 | PP5 counter inactive
COc1ccc(C=NNC(=O)COc2cc(C)cc(C)c2)cc1COC(C)=O	none (no result: PP5 primary, PREPL inhibitor, PP1 inh, UBC13 inh, CTSL1 counter)
C=CCn1c(O)c(C2=c3ccccc3=NC2=O)s/c1=N/c1nccs1	PP1 inh 23 (no result: UCH37 inh) | PP1 inh confirm 24 | PP5 counter inactive
CC(=NOCC(=O)Nn1c(C)nc2ccccc2c1=O)c1ccccc1	none (no result: PP5 primary, PREPL inhibitor, PP1 inh, UBC13 inh, CTSL1 counter)
Cc1ccc(S(=O)(=O)Nc2cccc(-c3ccc(N4CCCCCC4)nn3)c2)cc1	PP1 inh 18 | PP1 inh confirm inactive | PP5 counter inactive
Cc1cnc(NC(=O)CSc2nnc3ncccn23)s1	PP1 inh 21.6 | PP1 inh confirm inactive | PP5 counter inactive
Oc1ccc(Br)cc1C=NNc1ncc(-c2ccccc2)cn1	none (no result: PP5 primary, PREPL inhibitor, PP1 inh, UBC13 inh, CTSL1 counter)
CCOC(=O)c1cnc(-n2nc(C)cc2C)nc1NC	none
CCOc1cc2c(cc1OCC)C(c1ccc(OC)c(OC)c1)N(c1ccc(C(=O)O)cc1)C(=O)C2 (stereo not given)	none
Cc1ccc(COc2ccc(C=NO)cc2)cc1	none (no result: PP5 primary, PREPL inhibitor, PP1 inh, UBC13 inh, CTSL1 counter)
CC(C)Oc1cccc(C(=O)NN=Cc2coc3ccccc3c2=O)c1	none (no result: PP5 primary, PREPL inhibitor, PP1 inh, UBC13 inh, CTSL1 counter)
O=C(CSc1nc2ccccc2n1Cc1ccccc1)NN=Cc1ccco1	none (no result: PP5 primary, PREPL inhibitor, PP1 inh, UBC13 inh, CTSL1 counter)
Nc1nonc1-n1nnc(C(=O)NN=Cc2ccc(Cl)cc2Cl)c1CN1CCCC1	none (no result: PP5 primary, PREPL inhibitor, PP1 inh, UBC13 inh, CTSL1 counter)
O=C(NN=Cc1cc([N+](=O)[O-])ccc1N1CCCCCC1)c1ccccn1	none (no result: PP5 primary, PREPL inhibitor, PP1 inh, UBC13 inh, CTSL1 counter)
COc1ccc2c3c(cccc13)C(=O)N(O)C2=O	PP1 inh 25.7 (no result: UBC13 inh) | PP1 inh confirm 41.9 | PP5 counter inactive
COc1cccc2c(=O)c3cccc(N)c3[nH]c12	PP1 inh 19.9 | PP1 inh confirm 19.1 | PP5 counter 12.8
COc1ccc(S(=O)(=O)c2c(C)c(NS(=O)(=O)c3ccccc3)cc(C)c2O)cc1	PP1 inh 20.7 | PP1 inh confirm inactive | PP5 counter inactive
CCCCCCN(C(=O)CCCCCN1C(=O)NC(c2ccc(-c3ccccc3)cc2)C(C(=O)OCc2ccccc2)=C1C)C(C)C(=O)NCCCC (stereo not given)	PP1 inh 25.2 | PP1 inh confirm 22.8 | PP5 counter inactive
O=[N+]([O-])c1ccccc1/C=C/C=N/n1c(-c2ccc(Cl)cc2)n[nH]c1=S	PP1 inh 25 (no result: UCH37 inh) | PP1 inh confirm 28 | PP5 counter inactive
Cc1ccc(NC(=O)Cn2c(O)c(N=NC(=O)c3cc([N+](=O)[O-])ccc3O)c3ccccc32)cc1	none
O=C(Nc1ccc2oc(-c3cccc4ccccc34)nc2c1)c1ncn[nH]1	PP1 inh 26 | PP1 inh confirm inactive | PP5 counter inactive
CC1(C)CC(=O)CC(=NNC(=O)C2C3CCCCC32)C1 (stereo not given)	none (no result: PP5 primary, PREPL inhibitor, PP1 inh, UBC13 inh, CTSL1 counter)
CCCCCCN(C(=O)CCCCCN1C(=O)NC(c2cccc([N+](=O)[O-])c2)C(C(=O)OCc2ccccc2)=C1C)C(C(=O)NCCCC)c1ccc(OCC(=O)OC)c(C(=O)OC)c1 (stereo not given)	PP1 inh 35.6 | PP1 inh confirm 37.2 | PP5 counter inactive
COc1cc(C=NNC(=O)CCN2CCN(C(c3ccccc3)c3ccccc3)CC2)ccc1O	none (no result: PP5 primary, PREPL inhibitor, PP1 inh, UBC13 inh, CTSL1 counter)
S=c1[nH]nc(-c2cc(-c3ccccc3)n[nH]2)n1/N=C/c1ccc(Br)s1	PP1 inh 28.0 (no result: UCH37 inh) | PP1 inh confirm 33.4 | PP5 counter inactive
Cc1cc(O)c(C=NNc2ccc(Cl)cc2)c(=O)o1	none (no result: PP5 primary, PREPL inhibitor, PP1 inh, UBC13 inh, CTSL1 counter)
O=C(NN=Cc1cccnc1)c1ccc(NC(=O)c2ccccc2Cl)cc1	none (no result: PP5 primary, PREPL inhibitor, PP1 inh, UBC13 inh, CTSL1 counter)
COc1ccc(CN2C(=O)Cc3c2nc(N)c2c(N)nc(N4CCCCC4)c(C#N)c32)cc1	PP1 inh 26.4 | PP1 inh confirm 34.1 | PP5 counter 51.9
O=C(NN=C/C=C/c1ccc([N+](=O)[O-])cc1)c1cccs1	none (no result: PP5 primary, PREPL inhibitor, PP1 inh, UBC13 inh, CTSL1 counter)
O=c1cc(-c2ccc(O)c(-c3c(O)cc(O)c4c(=O)cc(-c5ccc(O)cc5)oc34)c2)oc2cc(O)cc(O)c12	PP1 inh 30.8 | PP1 inh confirm 21.1 | PP5 counter inactive
Nc1c(C(=O)NC2CC2)sc2nc3c(c(-c4ccco4)c12)CC/C3=C/c1ccco1	PP1 inh 54.0 (no result: UBC13 inh) | PP1 inh confirm 21.0 | PP5 counter inactive
COc1cc(C=NNS(=O)(=O)c2ccc3ccccc3c2)ccc1OCCN1CCOCC1	none (no result: PP5 primary, PREPL inhibitor, PP1 inh, UBC13 inh, CTSL1 counter)
CCCCS/C(N)=N/N=Cc1cc(C)ccc1O	none (no result: PP5 primary, PREPL inhibitor, PP1 inh, UBC13 inh, CTSL1 counter)

High-throughput results from PubChem BioAssay.
